Experiment [1] in a line: inhibitors of TNFa-induced NFkB p65 translocation, primary screen, imaging, HUVEC, MLSMR starter and 10KST1 sets (AID 438).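 Also: compound added about 3h40 before a 20 min TNFalpha stimulation.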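 As to inhibition: signal is the nuclear over cytoplasmic p65 intensity ratio per well.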 The settings on record: HUVEC TNFa-induced p65 nuclear translocation; cell count: measured here: nuclei count (cytotoxicity indicator), at 2.08 µM; inhibition: at 2 µM, stronger effect = higher value, 0% TNFa-plus-vehicle, 100% no-TNFa wells.
The nature of experiment [2]: inhibitors of mutant huntingtin aggregation, primary screen, imaging, exon1htt(103Q)mCFP cells, high-content imaging (AID 483;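 active = visual image review flags a hit and inhibition of aggregation exceeds 20%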;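 also: compound exposure lasted 3 days before fixation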;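 as to nuclei count: percent of the per-plate median nuclei count of sample wells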). Particulars: exon1htt(103Q)mCFP cell line, aggregate imaging, at 2 µM; inhibition of aggregation: stronger effect = higher value; nuclei count: measured here: cell count, toxicity.
A short description of experiment [3]: inhibitors of E-selectin induction by TNFa, primary screen, imaging, HUVEC, immunofluorescence, MLSMR starter and 10KST1 sets (AID 487;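 active = visually confirmed hit in the image check and inhibition above 20%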;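 as to inhibition: signal is fraction of cell area covered by stained E-selectin grains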;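 as to nuclei count: 100% = median nuclei count of all wells on the same plate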). Particulars: HUVEC TNFalpha-induced E-selectin immunofluorescence imaging, at 2 µM; inhibition: stronger effect = higher value; nuclei count: measured here: cell number, toxicity.
In experiment [4] the target is Voltage-gated potassium channel subunit beta-2 (Rattus norvegicus) (UniProt P62483). The experiment is described as follows: KvBeta enzyme negative modulators, primary screen, biochemical, NADPH fluorescence (AID 622;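 active = fluorescence slope higher than the sample average by over 3 SD, cut at about -0.22 in these data, passing the limit was not always enough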;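 also: slope of raw intensity against log time taken from 70 to 1610 s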). The settings on record: recombinant KvBeta, 4-cyanobenzaldehyde reduction, at 10 µM, stronger effect = higher value.
For experiment [5] the target is unchanged. Kind of experiment: KvBeta positive modulators, primary screen, biochemical, NADPH fluorescence (AID 623;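 active = NADPH fluorescence slope more negative than the mean of all samples by about 3 SD, 99.7% confidence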;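 also: fluorescence intensity change per second fitted from 20 to 320 s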). The settings on record: Recombinant KvBeta, NADPH fluorescence decrease slope, 10 min; at 10 µM; stronger effect = lower value.
Experiment [6] deals with Muscarinic acetylcholine receptor M4 (Homo sapiens) (UniProt P08173). The experiment is described as follows: compounds altering M4/GIRK thallium flux, either direction, primary screen, M4 allosteric agonist project, cell-based, HEK293 M4/GIRK, BTC-AM (AID 625;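 active = fluorescence slope after compound addition differing from the mean of all tested samples at 99.7% confidence, mostly higher but some lower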;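 also: thallium influx through GIRK channels coupled to M4 in HEK293 cells with BTC-AM dye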). The settings on record: at 10 µM, actives lie on both sides. The gist of the method: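 Material: M4/GIRK1/GIRK2 stable HEK293 cell line. Medium: pH 7.3 thallium assay buffer. Dosing: single compound concentration, 10 µM final. Schedule: 1 h dye loading, 2 min kinetic read. Measured by: kinetic fluorescence with BTC-AM dye. Read-out: post-addition slope, 15–24 s, of baseline-normalized fluorescence. Benchmarks: carbachol and DMSO controls.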

Experiment [7] is described as follows: inhibitors of Sendai virus-induced IRF3 signaling, primary screen, TLR/RLR signaling modifier project, cell-based, Sendai virus stimulus, luciferase, 10K MLSCN set (AID 602276;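 active = inhibition at or above 50% at 10 µM; inactive = inhibition below 50%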;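 also: firefly luciferase from ISG56 promoter only with Renilla not read in this screen; 0% = Sendai virus plus DMSO and 100% = medium plus DMSO without virus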). The settings on record: HEK293 RL24 IRF3 luciferase reporter, at 10 µM, stronger effect = higher value. (In a reporter assay the amount or activity of a reporter protein is the signal.)
A short description of experiment [8]: inhibitors of poly I:C-induced TLR3 signaling, primary screen, cell-based, poly I:C stimulus, luciferase, 10K MLSCN set (AID 602277;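 active = inhibition of the reporter signal at or above 50%; inactive = inhibition below 50%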). The settings on record: HEK293-TLR3 RL24 IRF3 luciferase reporter, at 10 µM, stronger effect = higher value.
For experiment [9], the target named is Alpha-2C adrenergic receptor (Homo sapiens) (UniProt P18825). The experiment is described as follows: modulators of alpha2C/GIRK thallium flux, primary screen, cell-based, HEK293 alpha2C/GIRK1/2 (AID 624;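 active = fluorescence slope after compound addition differing from the mean of all screened samples at 99.7% confidence, in either direction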;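 also: slope of fluorescence ratio to pre-addition baseline per second over 15 to 24 s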). Particulars: thallium flux BTC fluorescence, at 10 µM, actives lie on both sides.
The nature of experiment [10]: inhibitors of larval lipid processing in zebrafish, primary screen, whole organism, PED6 fluorescence, gall bladder and intestine (AID 686;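 active = a full or partial loss of lipid-probe fluorescence in the fish gall bladder, intestine or both, judged by eye; inactive = no fluorescence loss, or compound toxic to the fish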;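 also: larvae 5 to 7 days old with five fish per well; signal comes from phospholipase A2 cleavage of quenched PED6 carried via bile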). The settings on record: Zebrafish larvae PED6 lipid processing, fluorescence scoring; screened at 20 µM (by protocol). Put shortly: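 System: live zebrafish larvae aged 5-7 days, whole organism; measure: graded gall bladder and intestinal fluorescence inhibition per well; incubation: overnight exposure; reagent: ingested quenched lipid PED6 at 100 nM; signal: By-eye fluorescence microscopy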

Activity calls are given as the source filed them.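 The calls were made as follows, unless noted: active = inhibition above 20% together with a positive visual image hit; inconclusive = visual image hit but inhibition not above 20%; inactive = no visual image hit.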

Sequence of Muscarinic acetylcholine receptor M4 (Homo sapiens) (P08173 whole entry, looked up): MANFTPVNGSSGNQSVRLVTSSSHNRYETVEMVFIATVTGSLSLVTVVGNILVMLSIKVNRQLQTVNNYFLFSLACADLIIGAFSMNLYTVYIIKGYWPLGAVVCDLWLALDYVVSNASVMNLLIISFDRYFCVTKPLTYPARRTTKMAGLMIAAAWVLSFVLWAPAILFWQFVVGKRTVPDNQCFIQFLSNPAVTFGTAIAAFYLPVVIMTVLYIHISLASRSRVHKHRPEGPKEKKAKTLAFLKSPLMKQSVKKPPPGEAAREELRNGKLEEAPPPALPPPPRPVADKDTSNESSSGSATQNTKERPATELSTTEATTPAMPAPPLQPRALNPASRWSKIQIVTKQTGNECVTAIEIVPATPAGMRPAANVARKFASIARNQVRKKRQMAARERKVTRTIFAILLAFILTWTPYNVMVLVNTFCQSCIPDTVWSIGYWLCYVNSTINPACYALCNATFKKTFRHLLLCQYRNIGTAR
Sequence of Voltage-gated potassium channel subunit beta-2 (Rattus norvegicus) (P62483 whole entry, looked up): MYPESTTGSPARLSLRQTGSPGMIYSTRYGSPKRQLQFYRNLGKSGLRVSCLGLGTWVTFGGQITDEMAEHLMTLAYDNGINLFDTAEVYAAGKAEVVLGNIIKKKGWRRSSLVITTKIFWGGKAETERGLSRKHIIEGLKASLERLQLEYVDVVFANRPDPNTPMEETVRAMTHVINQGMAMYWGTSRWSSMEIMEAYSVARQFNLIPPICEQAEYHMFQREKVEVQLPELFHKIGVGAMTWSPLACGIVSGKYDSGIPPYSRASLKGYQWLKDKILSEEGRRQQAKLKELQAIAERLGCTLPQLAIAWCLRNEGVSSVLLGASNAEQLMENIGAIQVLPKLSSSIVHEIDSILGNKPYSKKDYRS
Sequence of Alpha-2C adrenergic receptor (Homo sapiens) (P18825 whole entry, looked up): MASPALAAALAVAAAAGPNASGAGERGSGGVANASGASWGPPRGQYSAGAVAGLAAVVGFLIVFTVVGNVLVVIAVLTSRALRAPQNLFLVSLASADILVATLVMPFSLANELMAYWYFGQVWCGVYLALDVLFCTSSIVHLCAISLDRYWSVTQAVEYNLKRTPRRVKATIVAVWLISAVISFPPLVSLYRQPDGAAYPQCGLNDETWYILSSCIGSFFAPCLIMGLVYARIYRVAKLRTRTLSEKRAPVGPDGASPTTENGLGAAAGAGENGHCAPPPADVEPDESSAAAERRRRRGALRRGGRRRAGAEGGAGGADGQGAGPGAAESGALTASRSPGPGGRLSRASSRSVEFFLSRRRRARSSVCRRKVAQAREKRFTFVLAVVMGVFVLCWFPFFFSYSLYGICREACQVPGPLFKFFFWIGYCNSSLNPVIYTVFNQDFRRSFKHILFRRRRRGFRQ

The inhibition is the relative decrease from the control value, in per cent. In the case of `CCc1cc2c(NCCC(=O)O)nc(C)nc2s1`, the cell count in experiment [1] amounted to 222. The inhibition is -13.7% (inactive) in experiment [1], -7.8% (inactive) in experiment [3], 2.05% (inactive) in experiment [7] and 15.1% (inactive) in experiment [8]. Moreover, the inhibition of aggregation in experiment [2] is 13.8% (inactive). For the same compound, the nuclei count in [2] came to 79%; in experiment [3] it was 104%. The fluorescence slope in experiment [4] was -0.575 (inactive); in experiment [6] it was 0.00598 (inactive). Besides, the NADPH fluorescence slope in [5] was -4e-05 (inactive).
As to `Cc1cc(C)nc(N2CCCC(C(=O)Nc3nc4ccc(S(C)(=O)=O)cc4s3)C2)n1` (configuration not stated), in experiment [1], the cell count is 599. For the same compound, the inhibition is 1.8% (inactive) in experiment [1], 6.8% (inactive) in experiment [3], 12% (inactive) in experiment [7] and 11.5% (inactive) in [8]. Further, in experiment [2], the inhibition of aggregation is 2.6% (inactive). Moreover, the nuclei count in experiment [2] came to 117%; in experiment [3], 107%. Moreover, the fluorescence slope is -0.459 (inactive) in experiment [4] and 0.00564 (inactive) in experiment [6]. In experiment [5], the NADPH fluorescence slope was 9.7e-05 (inactive).
As to `COC(=O)C1CCN(C(=O)CSc2nnc(-c3ccncc3)o2)CC1`, in [1], the cell count was 682. For the same compound, the inhibition in experiment [1] is -6.4% (inactive); in [3], -9.5% (inactive); in [7] it was -9.36% (inactive); in experiment [8], -15.6% (inactive). Further, the inhibition of aggregation in [2] is 22.4% (inactive). Further, the nuclei count came out at 59.8% in experiment [2] and 109% in experiment [3]. The values for the fluorescence slope in experiment [4] and in experiment [6] were -0.57 (inactive) and 0.0106 (inactive), respectively. The NADPH fluorescence slope in experiment [5] is -5.5e-05 (inactive).
Take `C=CCn1cnc2c(NCc3ccccc3)ncnc21`: the cell count in [1] stood at 387. The inhibition in experiment [1] is -13.3% (inactive); in experiment [3], 20.4% (inactive); in experiment [7], -54.3% (inactive); in experiment [8], -89% (inactive). The inhibition of aggregation in [2] is 3% (inactive). Moreover, the figures for the nuclei count in experiment [2] and in experiment [3] were 98.8% and 142%, respectively. Further, the fluorescence slope in [4] was -0.587 (inactive); in experiment [6], 0.00713 (inactive). For the same compound, the NADPH fluorescence slope in experiment [5] was 3.1e-05 (inactive).
Turning to `Cc1ccc(Cn2nnc3c(=O)[nH]c(C4CCN(S(=O)(=O)c5ccc(F)cc5)CC4)nc32)cc1`, in experiment [1], the cell count worked out at 436. Further, the inhibition in experiment [1] is 9.4% (inactive); in [7], 0.788% (inactive); in experiment [8], -11.3% (inactive). For the same compound, the inhibition of aggregation in [2] is 11.5% (inactive). The nuclei count in [2] was determined as 107%; in experiment [3], 153%. Moreover, the fluorescence slope is -0.584 (inactive) in [4] and 0.00687 (inactive) in experiment [6]. Further, the NADPH fluorescence slope in experiment [5] was 1.2e-05 (inactive).
For the compound `CC1(C)CC(=O)C2=C(C1)Nc1nc(SCCN3CCOCC3)[nH]c(=O)c1C2c1cccs1` (configuration not stated), the cell count in experiment [1] turned out to be 549. Further, the inhibition in experiment [1] is -8.4% (inactive); in experiment [3], -42.7% (inactive); in [7], -3.95% (inactive); in experiment [8] it was -12.2% (inactive). Besides, the inhibition of aggregation in experiment [2] is -11.8% (inactive). The nuclei count in experiment [2] was 50.7%; in experiment [3] it was 104%. Further, the results for the fluorescence slope in [4] and in [6] were -0.57 (inactive) and 0.00647 (inactive), respectively. The NADPH fluorescence slope in [5] is -3e-05 (inactive).
As for `Cc1cc(S(=O)(=O)N2CCN(c3ncccn3)CC2)ccc1-n1cnnn1`, in experiment [1], the cell count worked out at 402. The inhibition in experiment [1] was 7.9% (inactive); in experiment [7], -6.32% (inactive); in experiment [8] it was 0.356% (inactive). In addition, the inhibition of aggregation in experiment [2] is -13.8% (inactive). For the same compound, the nuclei count in [2] worked out at 101%; in experiment [3], 149%. Further, the fluorescence slope in experiment [4] was -0.393 (inactive). The NADPH fluorescence slope in experiment [5] is -1e-05 (inactive). Also, the slope in experiment [9] is 0.00528 (inactive). For the same compound, the result in experiment [10] was inactive.
For the compound `CCCCN(Cc1cc2cc(OC)ccc2[nH]c1=O)C(=O)COc1ccccc1`, the cell count in [1] came out at 348. Further, the inhibition in [1] is 4.3% (inactive); in experiment [3], -53.3% (inactive); in experiment [7] it was 7.27% (inactive); in experiment [8], 13.1% (inactive). The inhibition of aggregation in experiment [2] was -1.9% (inactive). In addition, the nuclei count in [2] was found to be 117%; in [3] it was 125%. Besides, the results for the fluorescence slope in experiment [4] and in experiment [6] were -0.505 (inactive) and 0.00376 (inactive), respectively. In experiment [5], the NADPH fluorescence slope was -5e-05 (inactive).

(Values after PubChem BioAssay.)
